Reference: ChEMBL document CHEMBL1122180, “Potential histamine H2-receptor antagonists. 4. Benzylhistamines” (J Med Chem, 1982)
Values belong to the compound of their own block, whether it stands above or below them. The source made the active and inactive calls. The rule behind the calls is not given here.

Tests used:
[1] = biological target: Histamine H2 receptor (Rattus norvegicus) (UniProt P25102); test: In vivo agonist activity against histamine H2-receptor in lumen-perfused stomach of atropinized (1 mg/kg) anesthetized rat gastric secretion; assay type: functional, organism-based
Sequence of Histamine H2 receptor (Rattus norvegicus) (P25102 whole entry, the tested form may be a part): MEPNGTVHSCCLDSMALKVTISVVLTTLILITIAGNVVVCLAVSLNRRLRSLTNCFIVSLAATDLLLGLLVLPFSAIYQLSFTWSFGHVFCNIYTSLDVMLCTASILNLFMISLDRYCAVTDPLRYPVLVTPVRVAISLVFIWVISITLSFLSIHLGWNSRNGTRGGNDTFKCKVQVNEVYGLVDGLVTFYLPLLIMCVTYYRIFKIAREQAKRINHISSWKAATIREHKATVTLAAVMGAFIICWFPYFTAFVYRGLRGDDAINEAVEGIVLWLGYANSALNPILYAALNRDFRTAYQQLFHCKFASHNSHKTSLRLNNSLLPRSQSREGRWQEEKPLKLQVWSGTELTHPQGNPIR
Outline: (§1)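 Urethane-anesthetized rat, atropinized (1 mg kg⁻¹), lumen-perfused stomach, acid output. Single intravenous doses of compound matched against histamine doses (0.5–1 μM kg⁻¹). Potency relative to histamine compared on peak responses.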

[2] = biological target: Histamine H2 receptor (Rattus norvegicus) (UniProt P25102); test: In vivo antagonist activity against histamine H2-receptor in lumen-perfused stomach of atropinized (1 mg/kg) anesthetized rat gastric secretion at 187 ug/kg; weak inhibition; assay type: functional, organism-based; details: filed as antagonist
[3] = biological target: Histamine H1 receptor (Cavia porcellus) (UniProt P31389); test: In vitro agonist activity against histamine H1-receptor in guinea pig ileum in the presence of atropine (0.5 uM) relative to histamine.; assay type: functional, tissue-based
Sequence of Histamine H1 receptor (Cavia porcellus) (P31389 whole entry, the tested form may be a part): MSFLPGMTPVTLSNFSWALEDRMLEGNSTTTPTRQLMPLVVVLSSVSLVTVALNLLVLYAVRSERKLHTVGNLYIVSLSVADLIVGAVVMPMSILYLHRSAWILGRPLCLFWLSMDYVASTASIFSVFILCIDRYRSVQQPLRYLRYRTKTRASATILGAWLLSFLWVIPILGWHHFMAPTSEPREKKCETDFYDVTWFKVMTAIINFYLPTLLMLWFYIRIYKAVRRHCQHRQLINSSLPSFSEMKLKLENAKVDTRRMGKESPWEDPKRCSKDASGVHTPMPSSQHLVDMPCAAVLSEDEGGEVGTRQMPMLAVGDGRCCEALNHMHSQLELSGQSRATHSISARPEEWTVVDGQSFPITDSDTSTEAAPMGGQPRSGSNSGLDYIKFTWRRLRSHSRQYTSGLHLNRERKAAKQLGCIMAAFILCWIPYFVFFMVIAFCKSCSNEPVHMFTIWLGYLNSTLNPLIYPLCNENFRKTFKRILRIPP
Outline: (§2)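 Isolated guinea pig ileum contraction with atropine (0.5 μM). Agonism tested up to 781 μM (0.1% histamine). Relative activity came from cumulative dose–response curves; one compound was run as a 2+2 parallel assay.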

[4] = biological target: Histamine H2 receptor (Cavia porcellus) (UniProt P47747); test: Agonist activity was measured for histamine H2-receptor in guinea pig atrium.; assay type: functional, tissue-based; details: Cardiac atrium
Sequence of Histamine H2 receptor (Cavia porcellus) (P47747 whole entry, the tested form may be a part): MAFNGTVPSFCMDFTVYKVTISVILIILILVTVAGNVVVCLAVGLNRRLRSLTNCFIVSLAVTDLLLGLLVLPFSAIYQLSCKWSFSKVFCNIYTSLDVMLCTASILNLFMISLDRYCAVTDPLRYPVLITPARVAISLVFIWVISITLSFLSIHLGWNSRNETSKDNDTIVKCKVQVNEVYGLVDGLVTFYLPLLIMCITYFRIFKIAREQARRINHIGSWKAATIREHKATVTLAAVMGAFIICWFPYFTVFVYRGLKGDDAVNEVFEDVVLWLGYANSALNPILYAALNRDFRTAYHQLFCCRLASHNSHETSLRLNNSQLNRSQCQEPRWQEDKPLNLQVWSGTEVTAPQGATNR

[5] = biological target: Histamine H2 receptor (Cavia porcellus) (UniProt P47747); test: Antagonist activity was measured for histamine H2-receptor in guinea pig atrium; 486 uM/L; assay type: functional, tissue-based; details: Cardiac atrium
Outline: (§3)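 Guinea pig right atrium in vitro, propranolol (0.5 μM) present. Test compounds given up to 486 μM against histamine (0.2–781 μM). Any active compound was run at three dose levels (five observations).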

[6] = biological target: Histamine H2 receptor (Rattus norvegicus) (UniProt P25102); test: In vivo agonist activity against histamine H2-receptor in lumen-perfused stomach of atropinized (1 mg/kg) anesthetized rat gastric secretion at 187 ug/kg; -ve; assay type: functional, organism-based; outline: as §1
[7] = biological target: Histamine H2 receptor (Cavia porcellus) (UniProt P47747); test: Agonist activity was measured for histamine H2-receptor in guinea pig atrium; -ve; <0.1% of histamine (781 uM/L); assay type: functional, tissue-based; details: Cardiac atrium
[8] = biological target: Histamine H2 receptor (Rattus norvegicus) (UniProt P25102); test: In vivo antagonist activity against histamine H2-receptor in lumen-perfused stomach of atropinized (1 mg/kg) anesthetized rat gastric secretion at 128 ug/kg; -ve; assay type: functional, organism-based
[9] = biological target: Histamine H2 receptor (Cavia porcellus) (UniProt P47747); test: Antagonist activity was measured for histamine H2-receptor in guinea pig atrium; -ve; assay type: functional, tissue-based; details: Cardiac atrium; outline: as §3
[10] = biological target: Histamine H1 receptor (Cavia porcellus) (UniProt P31389); test: In vitro agonist activity against histamine H1-receptor in guinea pig ileum in the presence of atropine (0.5 uM) relative to histamine; assay type: functional, tissue-based; outline: as §2
[11] = biological target: Histamine H2 receptor (Rattus norvegicus) (UniProt P25102); test: In vivo agonist activity against histamine H2-receptor in lumen-perfused stomach of atropinized (1 mg/kg) anesthetized rat gastric secretion at 256 ug/kg; -ve; assay type: functional, organism-based; outline: as §1
[12] = biological target: Histamine H1 receptor (Cavia porcellus) (UniProt P31389); test: In vitro antagonist activity against histamine H1-receptor in guinea pig ileum in the presence of atropine (0.5 uM); assay type: functional, tissue-based
Outline: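 Isolated guinea pig ileum with atropine (0.5 μM) present. Antagonism measured against histamine (0.1–109 μM)-stimulated contraction. Cumulative dose–response curves plotted for active compounds at three dose levels (nine observations).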

[13] = biological target: Histamine H1 receptor (Cavia porcellus) (UniProt P31389); test: In vitro agonist activity against histamine H1-receptor in guinea pig ileum in the presence of atropine (0.5 uM) relative to histamine; -ve; <0.1% of histamine (781 uM/L); assay type: functional, tissue-based
Outline: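 Isolated guinea pig ileum with atropine (0.5 μM) present. Agonist activity assayed up to 781 μM (0.1% histamine). Activity relative to histamine taken from cumulative dose–response curves. A 2+2 parallel assay was run for one compound.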

[14] = biological target: Histamine H2 receptor (Rattus norvegicus) (UniProt P25102); test: In vivo antagonist activity against histamine H2-receptor in lumen-perfused stomach of atropinized (1 mg/kg) anesthetized rat gastric secretion at 256 ug/kg; -ve; assay type: functional, organism-based
[15] = biological target: Histamine H2 receptor (Rattus norvegicus) (UniProt P25102); test: In vivo agonist activity against histamine H2-receptor in lumen-perfused stomach of atropinized (1 mg/kg) anesthetized rat gastric secretion at 512 ug/kg; -ve; assay type: functional, organism-based; outline: as §1
[16] = biological target: Histamine H1 receptor (Cavia porcellus) (UniProt P31389); test: In vitro antagonist activity against histamine H1-receptor in guinea pig ileum in the presence of atropine (0.5 uM).; assay type: functional, tissue-based
Outline: (§4)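 Guinea pig ileum in vitro with atropine (0.5 μM) present. Compounds tested against histamine-stimulated contraction (histamine 0.1–109 μM). Cumulative dose–response curves plotted for active compounds at three dose levels (nine observations); pA2 derived.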

[17] = biological target: Histamine H2 receptor (Cavia porcellus) (UniProt P47747); test: Agonist activity was measured for histamine H2-receptor in guinea pig atrium; assay type: functional, tissue-based; details: Cardiac atrium
[18] = biological target: Histamine H2 receptor (Rattus norvegicus) (UniProt P25102); test: In vivo antagonist activity against histamine H2-receptor in lumen-perfused stomach of atropinized (1 mg/kg) anesthetized rat gastric secretion at 512 ug/kg; -ve; assay type: functional, organism-based
[19] = biological target: Histamine H1 receptor (Cavia porcellus) (UniProt P31389); test: In vitro antagonist activity against histamine H1 receptor in guinea pig ileum in the presence of atropine (0.5 uM); assay type: functional, tissue-based; outline: as §4
[20] = biological target: Histamine H2 receptor (Cavia porcellus) (UniProt P47747); test: Antagonist activity was measured for histamine H2-receptor in guinea pig atrium.; assay type: functional, tissue-based; details: Cardiac atrium; outline: as §3
[21] = biological target: Histamine H1 receptor (Cavia porcellus) (UniProt P31389); test: In vitro agonist activity against histamine H1 receptor in guinea pig ileum in the presence of atropine (0.5 uM) relative to histamine; -ve; <0.1% of histamine (781 uM/L); assay type: functional, tissue-based; outline: as §2
[22] = biological target: Histamine H2 receptor (Rattus norvegicus) (UniProt P25102); test: In vivo agonist activity against histamine H2-receptor in lumen-perfused stomach of atropinized (1 mg/kg) anesthetized rat gastric secretion at 128 ug/kg; -ve; assay type: functional, organism-based; outline: as §1
[23] = biological target: Histamine H2 receptor (Rattus norvegicus) (UniProt P25102); test: In vivo agonist activity against histamine H2-receptor in lumen-perfused stomach of atropinized (1 mg/kg) anesthetized rat gastric secretion at 64 ug/kg; -ve; assay type: functional, organism-based
Outline: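 In vivo, urethane-anaesthetised rat given atropine (1 mg kg⁻¹), lumen-perfused stomach, acid secretion as read-out. Compounds given intravenously as single doses and matched against single histamine doses (0.5–1 μM kg⁻¹).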

[24] = biological target: Histamine H2 receptor (Cavia porcellus) (UniProt P47747); test: Antagonist activity was measured for histamine H2-receptor in guinea pig atrium; -ve; 486 uM/L; assay type: functional, tissue-based; details: Cardiac atrium
Outline: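 Isolated guinea pig right atrium with propranolol (0.5 μM) present. Compounds tested as antagonists against histamine (0.2–781 μM) at up to 486 μM. Active compounds run at three dose levels (five observations).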

Agonist activity [1]: 0.5
Antagonist activity [2]: Partial antagonist
Agonist activity [3]: 0.4
Agonist activity [4]: 0.7
Antagonist activity [5]: < 3.3
Compound: c1ccc(CNCCc2c[nH]cn2)cc1

Agonist activity [6]: inactive
Agonist activity [7]: inactive
Antagonist activity [8]: inactive
Antagonist activity [9]: < 3.3
Agonist activity [10]: 2.3
Compound: NCCc1c[nH]c(Cc2ccccc2)n1

Agonist activity [11]: inactive
Antagonist activity [12]: 3.6 pA2
Agonist activity [7]: inactive
Agonist activity [13]: inactive
Antagonist activity [5]: < 3.3
Antagonist activity [8]: inactive
Compound: NCCc1cncn1Cc1ccccc1

Antagonist activity [14]: inactive
Agonist activity [1]: 3
Agonist activity [7]: inactive
Antagonist activity [5]: < 3.3
Agonist activity [10]: 0.4
Compound: NCCc1cn(Cc2ccccc2)cn1

Agonist activity [15]: inactive
Agonist activity [3]: 0.1
Antagonist activity [16]: 4 pA2
Agonist activity [17]: 1
Antagonist activity [5]: < 3.3
Antagonist activity [18]: inactive
Compound: NCC(Cc1ccccc1)c1c[nH]cn1 (centres undefined)

Agonist activity [7]: inactive
Antagonist activity [19]: 4.7 pA2
Antagonist activity [20]: 4.35
Agonist activity [21]: inactive
Antagonist activity [8]: inactive
Agonist activity [22]: inactive
Compound: NCCc1ncn(Cc2ccccc2)c1Cc1ccccc1

Compound: NCCc1[nH]cnc1Cc1ccccc1
Agonist activity [23]: inactive
Antagonist activity [12]: 4.4 pA2
Antagonist activity [24]: < 3.3
Agonist activity [7]: inactive
Agonist activity [13]: inactive
Antagonist activity [8]: inactive
